# Results: the EternaBench riboswitch data
# Tested on: MS2 coat protein
# Experiment: apparent Kd, MS2 coat protein; higher = weaker binding; RNA-MaP array; theophylline 2 mM where present
# How it was run: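 On Illumina sequencing-chip clusters, designs were transcribed by stalled E. coli RNA polymerase and titrated with SNAP-549-labelled MS2 coat protein (0.7 or 1.5 nM, doubling to 3 µM), without and then with constant ligand, in 100 mM Tris-HCl pH 7.5, 80 mM KCl, 4 mM MgCl2, BSA, DTT, yeast tRNA and Tween-20. Apparent Kd is the median of filtered per-cluster curve fits to green signal normalised to red-channel RNA signal and control-cluster median Fmax.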
# [1] = designed as: ON switch for theophylline, no ligand
# [2] = ligand present: theophylline, designed as: ON switch for theophylline
# [3] = designed as: OFF switch for theophylline, no ligand
# [4] = ligand present: theophylline, designed as: OFF switch for theophylline
Sequence,apparent Kd [1] [nM],apparent Kd [2] [nM],apparent Kd [3] [nM],apparent Kd [4] [nM]
AGUACUCGAACGGAUACCAGCCGGACAUGAGGAUCACCCAUGUCCUACCUCUGUUCGGUUGGCCCUUGGCAGCCGUUCGUGUACA,99.4,93.3,–,–
AUCCUUAAUAGGGUAAAUGGAUAAAGUGAUACCAGUCAAAUACAAGACCCUUGGCAGCACAAGGACAUGAGGAUCACCCAUGUCA,20.5,14.7,–,–
AGAUAACAUGGUUUAAUAAGUUAAACUGAUACCAGUGUAUAUAAUCACCCUUGGCAGCAGCAACAUGAGGAUCACCCAUGUAAUA,17.2,21.9,–,–
GCGAUACAUGAGGAUCACCCAUGUGCAGAUACCAGAGGUGCAUGCCUCCCUUGGCAGCUGCGACGCUCUGGCAUCUUGUGGGAUG,69.1,71,–,–
AAUAACAUGAGGAUCACCCAUGUAAAAGAUACCAGAUGCAUGAUGAUCCCUUGGCAGCUUAACGCUGAUUGGAAACAAUCAGCGA,39,37.6,–,–
AUAAUGGGUAUCGGAUUAUCAUGGAAUGAUACCAGAUACUUAGAUAUCCCUUGGCAGCAUGAGGACAUGAGGAUCACCCAUGUAU,–,–,46.4,118
UGGUACAUGAGGAUCACCCAUGUUCCAGAUACCAGAUACCCGGUUAUCCCUUGGCAGCUGGUGGUACAUGAGGAUCACCCAUGUG,–,–,36.1,86.7
AGACAUGAGGAUCACCCAUGUAGUAUGGAUACCAGAUCCAGAUUUAUCCCUUGGCAGCUGUGGUACAGCGUUGCAACGCUCCUAG,–,–,29.3,28.9
ACGAUACGACAUGAGGAUCACCCAUGUGAUACCAGCGUGGAAACACGCCCUUGGCAGCACAAAUACUCCAGAAACGUAUCGAAAA,–,–,239,389
GGCUGUUGCGAUUUGAAGCGGCAGCGUGAUACCAGAUGUAAGAGCGUCCCUUGGCAGCACGUUUACAUGAGGAUCACCCAUGUCA,106,60,–,–
CGACGAUACCUGGAUACCAGCGACAUGAGGAUCACCCAUGUAUGUGGAUCAGCCAUGAUAUGCCCUUGGCAGCCACCAAAGUCGG,–,–,14.9,51.9
GAGCUGAUGUAGGGCGGAUAUCCGUGAGAUACCAGUACAGAAAUGUACCCUUGGCAGCUCUUCCUUACAUGAGGAUCACCCAUGU,–,–,19.4,36.1
UUAUUUAUAAUUGAUACCAGUUUAAUGGCCGCAAAUCCUGACAUGAGGAUCACCCAUGUAAGCCCUUGGCAGCGGUUAUGGGUUU,–,–,21,21.1
AAUAACAUGAGGAUCACCCAUGUAAAAGAUACCAGAGUGAUGAUCCUCCCUUGGCAGCUUAAUAACGCUAUCGGAAACGAUAGCG,69.2,105,–,–
AUAAGUAAUGUCUCGUGUAUUAUUACAGAUACCAGACUAUCCUAUGUCCCUUGGCAGCUGGAUUACAUGAGGAUCACCCAUGUGG,–,–,43.6,35
ACGUCAUGGAGAACGUGACGACUUAUCGAUACCAGCGAUUGAGAGCGCCCUUGGCAGCGAACAUGAGGAUCACCCAUGUCAAGGG,29.7,42.1,–,–
AUCGUACCUGAUGAUACCAGCAAGUGAUCAUAACAUGAGGAUCACCCAUGUAAUCAGUGAUGCCCUUGGCAGCAUAAUCGAUACA,178,140,–,–
GAUGAACUAUUUGAUACCAGACUACAUGAGGAUCACCCAUGUGCGCGUCGUCCUCUGCCAGUCCCUUGGCAGCAAAUAGUUUAUC,–,–,101,127
AAUGCUGCCAAGGAUUCCUCAUGAGCAGAUACCAGCUAGGAAACUAGCCCUUGGCAGCUGCAACAUGAGGAUCACCCAUGUAAUA,–,–,38.5,26.3
